Measurements reported in ChEMBL document CHEMBL5724801, “EUbOPEN Chemogenomics Library - Multiplex” (2024).
Values joined by “and” are separate entries in the source; they are usually repeats but may differ in a detail not shown here. Identical values can stand only once.

Tested on: HEK-293T
Test: Multiplex assay against HEK293T
Assay type: toxicity, cell-based
Settings: human
In short: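 Tubulin, mitochondrial-mass and membrane-permeability phenotypes are per cents of healthy-nucleus cells. Cells were gated by CellPathfinder machine learning into Hoechst high-intensity objects or normal cells, normal cells into healthy, pyknosed or fragmented nuclei, and pyknosed cells into mitotic or apoptotic. Before that, live cells stained at seeding with Hoechst33342, BioTracker Green Microtubule Cytoskeleton Dye, MitoTracker Red and Annexin V Alexa Fluor 680 were imaged on a CQ1 microscope at 37°C and 5% CO2 after compound addition.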

[1] = 12 h, 1 µM, compound concentration 1 uM
[2] = 12 h, 10 µM, compound concentration 10 uM
[3] = 24 h, 1 µM, compound concentration 1 uM
[4] = 24 h, 10 µM, compound concentration 10 uM
[5] = 48 h, 1 µM, compound concentration 1 uM
[6] = 48 h, 10 µM, compound concentration 10 uM

Q: Which results are given for `CCCOc1ccc2[nH]cc(C3=CCNCC3)c2n1.Cl`?
A: Population Apoptotic (%) [1]: 32% and 44%; Population Fragmented Nuclei (%) [1]: 5% and 6%; Population Healthy Nuclei (%) [1]: 81% and 82%; Population Hoechst High Intensity Objects (%) [1]: 5% and 4%; Population Membrane Permeable-Phenotype (%) [1]: 0%; Population Mitochondria Different-Phenotype (%) [1]: 41% and 52%; Population Mitotic Cells (%) [1]: 68% and 55%; Population Normal (%) [1]: 94% and 95%; Population Pyknosed Nuclei (%) [1]: 12% and 10%; Population Tubulin-Different-Phenotype (%) [1]: 39% and 21%; Total Cell Count [1]: 416 and 344; Population Apoptotic (%) [2]: 43% and 55%; Population Fragmented Nuclei (%) [2]: 5% and 6%; Population Healthy Nuclei (%) [2]: 78% and 82%; Population Hoechst High Intensity Objects (%) [2]: 10% and 4%; Population Membrane Permeable-Phenotype (%) [2]: 0%; Population Mitochondria Different-Phenotype (%) [2]: 58% and 76%; Population Mitotic Cells (%) [2]: 56% and 44%; Population Normal (%) [2]: 89% and 95%; Population Pyknosed Nuclei (%) [2]: 15% and 11%; Population Tubulin-Different-Phenotype (%) [2]: 41%; Total Cell Count [2]: 446 and 387; Population Apoptotic (%) [3]: 28% and 35%; Population Fragmented Nuclei (%) [3]: 10% and 9%; Population Healthy Nuclei (%) [3]: 76% and 80%; Population Hoechst High Intensity Objects (%) [3]: 3% and 2%; Population Membrane Permeable-Phenotype (%) [3]: 0% and 1%; Population Mitochondria Different-Phenotype (%) [3]: 26% and 29%; Population Mitotic Cells (%) [3]: 71% and 64%; Population Normal (%) [3]: 96% and 97%; Population Pyknosed Nuclei (%) [3]: 12% and 9%; Population Tubulin-Different-Phenotype (%) [3]: 24% and 14%; Total Cell Count [3]: 558 and 425; Population Apoptotic (%) [4]: 39% and 51%; Population Fragmented Nuclei (%) [4]: 12% and 6%; Population Healthy Nuclei (%) [4]: 74% and 81%; Population Hoechst High Intensity Objects (%) [4]: 7% and 3%; Population Membrane Permeable-Phenotype (%) [4]: 0%; Population Mitochondria Different-Phenotype (%) [4]: 50% and 63%; Population Mitotic Cells (%) [4]: 60% and 48%; Population Normal (%) [4]: 92% and 96%; Population Pyknosed Nuclei (%) [4]: 12% and 11%; Population Tubulin-Different-Phenotype (%) [4]: 38% and 34%; Total Cell Count [4]: 583 and 502; Population Apoptotic (%) [5]: 17% and 38%; Population Fragmented Nuclei (%) [5]: 13% and 9%; Population Healthy Nuclei (%) [5]: 79% and 82%; Population Hoechst High Intensity Objects (%) [5]: 2% and 1%; Population Membrane Permeable-Phenotype (%) [5]: 0% and 1%; Population Mitochondria Different-Phenotype (%) [5]: 15% and 20%; Population Mitotic Cells (%) [5]: 82% and 61%; Population Normal (%) [5]: 97% and 98%; Population Pyknosed Nuclei (%) [5]: 6% and 7%; Population Tubulin-Different-Phenotype (%) [5]: 12% and 9%; Total Cell Count [5]: 872 and 657; Population Apoptotic (%) [6]: 35% and 26%; Population Fragmented Nuclei (%) [6]: 14% and 13%; Population Healthy Nuclei (%) [6]: 76% and 80%; Population Hoechst High Intensity Objects (%) [6]: 6% and 5%; Population Membrane Permeable-Phenotype (%) [6]: 0%; Population Mitochondria Different-Phenotype (%) [6]: 41% and 37%; Population Mitotic Cells (%) [6]: 64% and 73%; Population Normal (%) [6]: 93% and 94%; Population Pyknosed Nuclei (%) [6]: 8% and 6%; Population Tubulin-Different-Phenotype (%) [6]: 23% and 20%; Total Cell Count [6]: 776 and 733
